# Source: PubChem BioAssay (several laboratories)
# The full list was thinned out, with hits kept by preference.
# L major viab: reduces viability of Leishmania major promastigotes; inhibition, % at 10 µM; actives 9% (n = 200,000); resazurin fluorescence viability; in the data active = inhibition above about 50%;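 note: promastigotes grown with compound for 44 hours at 28 °C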
# NALP1 yeast inh: inhibitors of NALP1 inflammasome in yeast. S. cerevisiae NALP1/ASC/caspase-1 growth, X-gal OD620, 72 h. inhibition, % at 10 µM. actives 0.61% (n = 280,000); in the data active = inhibition mostly above about 24%, no sharp cut-off; inactive = mostly below about 32%
# Calb FLC: C. albicans growth modulation with fluconazole; C. albicans CaCi-2 + fluconazole, Alamar Blue growth, 48 h; growth inhibition, % (no concentration beside the values); actives 0.57% (n = 300,000);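 active = growth inhibition above about 58% in most replicates, limit read from the data, passing the limit was not always enough; inconclusive = exactly half the replicates above a set limit; inactive = most replicates below a set limit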;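 note: all wells also contain fluconazole at 8 µg/ml as a sub-toxic cotreatment; 0% = median of DMSO wells and 100% = median of geldanamycin control wells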
# PolyA inh: inhibitors of polyadenylation in S. cerevisiae; activity score, % at 12 µM; actives 0.02% (n = 300,000); S. cerevisiae SKY197-pL101 polyadenylation reporter, beta-gal luminescence; efflux-impaired pdr1/pdr3 knockout yeast; score 100 = 6 SD above DMSO; AID 1875;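 active = lowest replicate activity score at least 50, where 100 means six control SD above control mean; inconclusive = lowest score under 50 but half or more replicates reach 50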;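 note: yeast exposed to compound for 9 h at 30 °C; higher score means more reporter readthrough which indicates perturbed polyadenylation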
# T cruzi repl: T. cruzi replication inhibition; T. cruzi beta-gal in NIH3T3, luminescence, 90 h; inhibition, % (no concentration beside the values); actives 1.4% (n = 300,000);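 active = mean inhibition across valid replicates above about 55%, limit read from the data; inconclusive = mean below that limit but half or more replicates reach it; inactive = mean below it, under half of replicates reach it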;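 note: signal also drops with host cell toxicity which is not excluded here; 0% = plate median of DMSO wells and 100% = zero luminescence signal; higher percent means less beta-gal luminescence so fewer parasites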
#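 assay system = mouse NIH/3T3 fibroblasts infected with β-gal-expressing T. cruzi Tulahuen C4 | input = 5,000 NIH/3T3 host cells per well | buffer or medium = DMEM plus 2% FBS | timing = 3 h host attachment, then at least 90 h co-culture | measured by = GalScreen luminescence, 60 min | evaluation = luminescence reflecting intracellular parasite burden, expressed as percent inhibition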
# NLRP3 yeast inh: blocks the NALP3 inflammasome reconstituted in yeast | Yeast reconstituted NLRP3/ASC/caspase-1, beta-gal luminescence, 24 h | inhibition, % at 10 µM | actives 0.39% (n = 330,000);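 active = inhibition of 50% or more; inactive = inhibition below 50%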;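 note: plate controls were induced DMSO wells for no effect and uninduced yeast grown without galactose for full effect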
# * marks the source's active call; other numbers are inactive results; u = inconclusive; x = no result shown.
SMILES,L major viab,NALP1 yeast inh,Calb FLC,PolyA inh,T cruzi repl,NLRP3 yeast inh
O=C(NCc1ccccc1)C(c1c(F)cccc1Cl)N(C(=O)c1csnn1)C1CC1 (configuration not stated),x,16,9,5,9,20
COc1cccc(-c2nc(CCl)cs2)c1,43,-1,23,11,61*,7
CC1CCN(CCCNC(=O)c2ccc(N3CCCC3=O)cc2)CC1,x,11,0,9,28,3
O=C(NNC(=O)c1ccc(-c2ccccc2)cc1)Nc1ccc(F)cc1F,x,45,-23,10,1,1
N#CC(/C(=N/S(=O)(=O)c1cccs1)c1ccccc1)c1nc2ccccc2[nH]1 (configuration not stated),-4,3,19,3,11,19
COC(=O)c1ccc(/C=N/Nc2nc(N3CCCCC3)nc(N3CCCCC3)n2)cc1,78*,-4,4,-1,-19,4
O=C(NNC(=S)Nc1ccc(Cl)c(Cl)c1)c1ccccn1,96*,9,102*,-6,62*,16
Cc1ccc(OCC(=O)N(Cc2ccccc2)c2c(N)n(Cc3ccccc3)c(=O)[nH]c2=O)c(C)c1,x,x,x,12,-1,22
CCc1ccccc1OCC(=O)Nc1nc(-c2cccnc2)cs1,81*,-9,2,-20,78*,16
COC(=O)C(Cc1ccccc1)NC(=O)c1cccc(S(=O)(=O)N(C)C)c1 (configuration not stated),3,9,-15,28,-6,2
Fc1ccc(/C=N/Nc2nc3ccccc3[nH]2)cc1F,90*,-2,u,-22,9,30
Cc1cc(C(=O)COC(=O)C2=COCCO2)c(C)n1-c1ccccc1,x,x,x,x,x,-8
CC(=O)Nc1ccc(SCC(=O)c2cc(C)n(-c3ccccc3F)c2C)cc1,81*,27,-13,-13,12,24
COC(=O)c1c(-c2c(Cl)cccc2Cl)noc1C(=O)NNC(=O)N(C)C,x,x,1,-4,-1,3
Cc1nc([N+](=O)[O-])c(Br)n1CC(=O)c1ccc(F)cc1,89*,8,x,x,x,x
O=C(NC1(C(=O)NC2CCCC2)CCCCC1)c1ccc2c(c1)OCO2,57*,16,-6,2,-7,2
CCN(CC)S(=O)(=O)c1ccc2oc(C(=O)N3CCc4ccccc4C3)c(C)c2c1,31,43,18,-6,1,0
CN(C)S(=O)(=O)c1ccc(Cl)c(NC(=O)COC(=O)CN2C(=O)NC(C)(C)C2=O)c1,29,27,u,20,-1,6
Cn1c(/C=C/c2cccc([N+](=O)[O-])c2)c([N+](=O)[O-])c(=O)n(C)c1=O,x,2,94*,-9,-28,19
C=CCn1c(-c2cccs2)nc2ccccc21,14,25*,x,x,x,26
CCOc1ccc2[nH]c(=O)c(CN(Cc3nnnn3Cc3ccco3)C3CCCCC3)cc2c1,39,-17,-2,-3,-3,16
Cc1ccc2nc(NC(=O)C(NS(=O)(=O)c3cccc4nsnc34)C(C)C)sc2c1 (configuration not stated),96*,11,34,12,18,-1
COC1=C(OC)C(=O)C(CCCCCCCCCCO)=C(C)C1=O,x,22,x,x,x,x
Nc1ncnc2oc(-c3ccco3)c(-c3ccco3)c12,52*,-6,16,-20,-10,17
Cc1ccc2nc3c(cc(S(=O)(=O)c4ccccc4)c(=N)n3Cc3ccco3)c(=O)n2c1,81*,-3,3,-4,63*,12
Cc1nnc(N/N=C/c2ccc(-c3ccccc3F)o2)n1N,48,-13,23,-17,1,22
COc1ccc(SCCc2ccncc2)cc1,-3,-3,29,-1,70*,15
O=C(Nc1ccccc1)c1sc2cc(C(F)(F)F)cnc2c1-c1cccs1,59*,8,-7,-4,23,16
COC(=O)CCN(C1CCCCC1)S(=O)(=O)c1ccc(S(=O)(=O)NC2CCCCC2)cc1,99*,14,11,4,28,6
CN(CC#CC(O)(c1ccccc1)c1ccccc1)C(C)(C)C,x,23,-3,12,x,-6
